Results as given in ChEMBL document CHEMBL6121049, “Discovery of Orally Available Prodrugs of Itaconate and Derivatives” (J Med Chem, 2025).
Active and inactive are the calls of the source. No cut-off for these calls is given here.

Test system: not listed separately
Assay: Metabolic stability in mouse plasma assessed as compound remaining at 10 uM measured after 1 hrs by LC-MS analysis
Format: ADME, cell-free
Settings: not given
In short: (§1)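 Prodrugs (10 μM) spiked into mouse or human plasma, shaken at 37 °C; samples at 0 and 60 min quenched in cold acetonitrile with losartan internal standard, centrifuged, diluted, run by LC-HRMS; % remaining from analyte/IS peak-area ratio.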

Q: Which Stability does the source give for `C=C(CC(=O)OCOC(=O)OC(C)C)C(=O)OC` here?
A: 0%

Q: With `C=C(CC(=O)OCOC(=O)C(C)(C)C)C(=O)OCOC(=O)C(C)(C)C` as the compound, how does the Stability read?
A: 0%

Q: Which Stability does the source give for `C=C(CC(=O)OC)C(=O)OCOC(=O)OC(C)C` here?
A: 0%

Q: With `C=C(CC(=O)OCc1oc(=O)oc1C)C(=O)OC` as the compound, how does the Stability read?
A: 0%

Test system: not listed separately
Assay: Metabolic stability in mouse skin homogenate assessed as compound remaining at 10 uM measured after 1 hrs by LC-MS analysis
Format: ADME, tissue-based, Skin of body
Settings: tissue homogenate

Q: For `C=C(CC(=O)OCOC(=O)OC(C)C)C(=O)OC`, which Stability is on record?
A: 0%

Q: For `C=C(CC(=O)OCOC(=O)C(C)(C)C)C(=O)OCOC(=O)C(C)(C)C`, which Stability is on record?
A: 0%

Q: With `C=C(CC(=O)OC)C(=O)OCOC(=O)OC(C)C` as the compound, how does the Stability read?
A: 0%

Q: With `C=C(CC(=O)OCc1oc(=O)oc1C)C(=O)OC` as the compound, how does the Stability read?
A: 0%

Test system: not listed separately
Assay: Metabolic stability in human plasma assessed as compound remaining at 10 uM measured after 1 hrs by LC-MS analysis
Format: ADME, cell-free
Settings: not given
In short: as §1

Q: With `C=C(CC(=O)OCOC(=O)OC(C)C)C(=O)OC` as the compound, how does the Stability read?
A: 0%

Q: Which Stability does the source give for `C=C(CC(=O)OCOC(=O)C(C)(C)C)C(=O)OCOC(=O)C(C)(C)C` here?
A: 0%

Q: Which Stability does the source give for `C=C(CC(=O)OC)C(=O)OCOC(=O)OC(C)C` here?
A: 0%

Q: For `C=C(CC(=O)OCc1oc(=O)oc1C)C(=O)OC`, which Stability is on record?
A: 0%

Test system: not listed separately
Assay: Metabolic stability in human skin homogenate assessed as compound remaining at 10 uM measured after 1 hrs by LC-MS analysis
Format: ADME, tissue-based, Skin of body
Settings: tissue homogenate

Q: With `C=C(CC(=O)OCOC(=O)OC(C)C)C(=O)OC` as the compound, how does the Stability read?
A: 0%

Q: For `C=C(CC(=O)OCOC(=O)C(C)(C)C)C(=O)OCOC(=O)C(C)(C)C`, which Stability is on record?
A: 0%

Q: Which Stability does the source give for `C=C(CC(=O)OC)C(=O)OCOC(=O)OC(C)C` here?
A: 1.6%

Q: Which Stability does the source give for `C=C(CC(=O)OCc1oc(=O)oc1C)C(=O)OC` here?
A: 56%

Test system: not listed separately
Assay: Chemical stability in pH 1.2 assessed as compound remaining at 10 uM measured after 1 hrs by LC-MS/MS analysis
Format: physicochemical
Settings: buffer, pH 1.2, 1 h
In short: (§2)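 Compounds incubated in buffers at pH 1.2, 4.5 or 7.4 at 37 °C for 1 h; prodrug disappearance followed by LC–MS/MS as % remaining.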

Q: For `C=C(CC(=O)OCOC(=O)OC(C)C)C(=O)OC`, which Stability is on record?
A: 98%

Q: Which Stability does the source give for `C=C(CC(=O)OCOC(=O)C(C)(C)C)C(=O)OCOC(=O)C(C)(C)C` here?
A: 106%

Q: For `C=C(CC(=O)OC)C(=O)OCOC(=O)OC(C)C`, which Stability is on record?
A: 108%

Q: Which Stability does the source give for `C=C(CC(=O)OCc1oc(=O)oc1C)C(=O)OC` here?
A: 100%

Test system: not listed separately
Assay: Chemical stability in pH 4.5 assessed as compound remaining at 10 uM measured after 1 hrs by LC-MS/MS analysis
Format: physicochemical
Settings: buffer, pH 4.5, 1 h
In short: as §2

Q: For `C=C(CC(=O)OCOC(=O)OC(C)C)C(=O)OC`, which Stability is on record?
A: 94%

Q: With `C=C(CC(=O)OCOC(=O)C(C)(C)C)C(=O)OCOC(=O)C(C)(C)C` as the compound, how does the Stability read?
A: 92%

Q: Which Stability does the source give for `C=C(CC(=O)OC)C(=O)OCOC(=O)OC(C)C` here?
A: 103%

Q: With `C=C(CC(=O)OCc1oc(=O)oc1C)C(=O)OC` as the compound, how does the Stability read?
A: 97%

Test system: not listed separately
Assay: Chemical stability in pH 7.4 assessed as compound remaining at 10 uM measured after 1 hrs by LC-MS/MS analysis
Format: physicochemical
Settings: buffer, pH 7.4, 1 h
In short: as §2

Q: Which Stability does the source give for `C=C(CC(=O)OCOC(=O)OC(C)C)C(=O)OC` here?
A: 63%

Q: Which Stability does the source give for `C=C(CC(=O)OCOC(=O)C(C)(C)C)C(=O)OCOC(=O)C(C)(C)C` here?
A: 104%

Q: Which Stability does the source give for `C=C(CC(=O)OC)C(=O)OCOC(=O)OC(C)C` here?
A: 102%

Q: With `C=C(CC(=O)OCc1oc(=O)oc1C)C(=O)OC` as the compound, how does the Stability read?
A: 69%

Test system: not listed separately
Assay: Permeability of the compound at pH 7.4 incubated for 4 hrs by PAMPA-GIT assay
Format: ADME
Settings: pH 7.4, 4 h
In short: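 PAMPA-GIT sandwich: acceptor filter coated with GIT-0 lipid; donor holds 10 μM compound in pH 7.4 buffer with 0.2% DMSO, acceptor pH 7.4 sink buffer; 4 h at room temperature; both compartments sampled by LC-MS/MS; effective permeability Pe calculated with membrane retention correction.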

Q: For `C=C(CC(=O)OCOC(=O)OC(C)C)C(=O)OC`, which permeability is on record?
A: 29.3 10^-6 cm/s

Q: Which permeability does the source give for `C=C(CC(=O)OCOC(=O)C(C)(C)C)C(=O)OCOC(=O)C(C)(C)C` here?
A: 35.8 10^-6 cm/s

Q: For `C=C(CC(=O)OC)C(=O)OCOC(=O)OC(C)C`, which permeability is on record?
A: 35.3 10^-6 cm/s

Q: With `C=C(CC(=O)OCc1oc(=O)oc1C)C(=O)OC` as the compound, how does the permeability read?
A: 16.3 10^-6 cm/s

Test system: not listed separately
Assay: Cytotoxicity against NHEK cells assessed as cell viability at 100 uM measured after 8 hrs by CellTiter-Glo assay relative to control
Format: toxicity, cell-based
Settings: human
In short: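 Primary normal human epidermal keratinocytes, expanded and seeded, exposed to 1, 10, 30 or 100 μM for 8 h; viability by CellTiter-Glo luminescence as % viable.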

Q: For `C=C(CC(=O)OCOC(=O)OC(C)C)C(=O)OC`, which Activity is on record?
A: > 80%

Q: Which Activity does the source give for `C=C(CC(=O)OC)C(=O)OCOC(=O)OC(C)C` here?
A: > 80%

Test system: not listed separately
Assay: Immunomodulatory activity in NHEK cells assessed as inhibition of IFN-gamma induced CXCL11 expression at 30 to 100 uM by TaqMan RTPCR analysis relative to control
Format: functional, Homo sapiens
Settings: dose 30-100 µM
In short: (§3)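 Primary human keratinocytes seeded, held overnight at 37 °C, 5% CO2, then stimulated with Poly(I:C) 50 μg/mL plus IFNγ 5 ng/mL, with or without prodrug at 1, 10, 30 or 100 μM; gene induction measured at 8 h.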

Q: With `C=C(CC(=O)OC)C(=O)OCOC(=O)OC(C)C` as the compound, how does the “inhibition (INH)” value read?
A: >50%

Test system: not listed separately
Assay: Immunomodulatory activity in NHEK cells assessed as inhibition of IFN-gamma induced CXCL10 expression at 100 uM by TaqMan RTPCR analysis relative to control
Format: functional
Settings: Homo sapiens
In short: as §3

Q: With `C=C(CC(=O)OCOC(=O)OC(C)C)C(=O)OC` as the compound, how does the inhibition at 100 µM read?
A: < 50%

Test system: not listed separately
Assay: Immunomodulatory activity in NHEK cells assessed as inhibition of IFN-gamma induced CXCL11 expression at 100 uM by TaqMan RTPCR analysis relative to control
Format: functional
Settings: Homo sapiens
In short: as §3

Q: With `C=C(CC(=O)OCOC(=O)OC(C)C)C(=O)OC` as the compound, how does the inhibition at 100 µM read?
A: < 50%

Test system: not listed separately
Assay: Immunomodulatory activity in NHEK cells assessed as inhibition of Poly(I:C)/IFN-gamma induced IL-1 beta expression at >= 10 uM by TaqMan RTPCR analysis relative to control
Format: functional, Homo sapiens
Design: scale not given: the % may be the effect or the level left
Settings: not given
In short: as §3

Q: Which Activity does the source give for `C=C(CC(=O)OC)C(=O)OCOC(=O)OC(C)C` here?
A: >50%

Test system: NHEK
Assay: Immunomodulatory activity in NHEK cells assessed as inhibition of Poly(I:C)/IFN-gamma induced IL-1 beta expression at 100 uM by TaqMan RTPCR analysis
Format: functional, cell-based
Settings: Homo sapiens
In short: as §3

Q: Which Activity does the source give for `C=C(CC(=O)OCOC(=O)OC(C)C)C(=O)OC` here?
A: Active

Test system: not listed separately
Assay: Prodrug conversion in C57BL6 mouse skin assessed as 4-methyl itaconate Cmax at 100 mg/kg, po measured after 24 hrs by LC-MS/MS analysis
Format: ADME, organism-based, Skin of body
Settings: in vivo
In short: (§4)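 C57BL6 mice, 25–30 g, 8.5 weeks old, given 100 mg/kg (IA or 4-MI equivalent) orally in 10% DMSO/80% PEG/10% HBS, freshly prepared; killed at 0.25–24 h, n = 3 per time point; acidified plasma and stabilized skin homogenates, methanol precipitation with internal standards, LC-MS/MS (orbitrap); PK parameters as mean ± SEM.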

Q: With `C=C(CC(=O)OC)C(=O)OCOC(=O)OC(C)C` as the compound, how does the Cmax read?
A: 192 nmol/g

Test system: not listed separately
Assay: Prodrug conversion in C57BL6 mouse plasma assessed as 4-methyl itaconate Cmax at 100 mg/kg, po measured after 24 hrs by LC-MS/MS analysis
Format: ADME, organism-based
Settings: in vivo
In short: as §4

Q: For `C=C(CC(=O)OC)C(=O)OCOC(=O)OC(C)C`, which Cmax is on record?
A: 349 µM

Test system: not listed separately
Assay: Prodrug conversion in C57BL6 mouse plasma assessed as 4-methyl itaconate Tmax at 100 mg/kg, po measured after 24 hrs by LC-MS/MS analysis
Format: ADME, organism-based
Settings: in vivo
In short: as §4

Q: Which Tmax does the source give for `C=C(CC(=O)OC)C(=O)OCOC(=O)OC(C)C` here?
A: 30 min

Test system: not listed separately
Assay: Prodrug conversion in C57BL6 mouse skin assessed as 4-methyl itaconate Tmax at 100 mg/kg, po measured after 24 hrs by LC-MS/MS analysis
Format: ADME, organism-based, Skin of body
Settings: in vivo
In short: as §4

Q: With `C=C(CC(=O)OC)C(=O)OCOC(=O)OC(C)C` as the compound, how does the Tmax read?
A: 60 min

Test system: not listed separately
Assay: Prodrug conversion in C57BL6 mouse plasma assessed as 4-methyl itaconic AUC (0 to t) at 100 mg/kg, po measured after 24 hrs by LC-MS/MS analysis
Format: ADME, organism-based
Settings: in vivo

Q: With `C=C(CC(=O)OC)C(=O)OCOC(=O)OC(C)C` as the compound, how does the AUCt read?
A: 415 µM·h

Test system: not listed separately
Assay: Prodrug conversion in C57BL6 mouse skin assessed as 4-methyl itaconic AUC (0 to t) at 100 mg/kg, po measured after 24 hrs by LC-MS/MS analysis
Format: ADME, organism-based, Skin of body
Settings: in vivo

Q: Which AUCt does the source give for `C=C(CC(=O)OC)C(=O)OCOC(=O)OC(C)C` here?
A: 234 nmol·h/g

Test system: not listed separately
Assay: Prodrug conversion in C57BL6 mouse plasma assessed as 4-methyl itaconic half life at 100 mg/kg, po measured after 24 hrs by LC-MS/MS analysis
Format: ADME, organism-based
Settings: in vivo
In short: as §4

Q: For `C=C(CC(=O)OC)C(=O)OCOC(=O)OC(C)C`, which t1/2 is on record?
A: 52.2 min

Test system: not listed separately
Assay: Prodrug conversion in C57BL6 mouse skin assessed as 4-methyl itaconic half life at 100 mg/kg, po measured after 24 hrs by LC-MS/MS analysis
Format: ADME, organism-based, Skin of body
Settings: in vivo
In short: as §4

Q: Which t1/2 does the source give for `C=C(CC(=O)OC)C(=O)OCOC(=O)OC(C)C` here?
A: 58.2 min

Test system: not listed separately
Assay: Prodrug conversion in po dosed C57BL6 mouse skin assessed as 4-methyl itaconic concentration measured after 24 hrs
Format: ADME, organism-based, Skin of body
Settings: in vivo

Q: Which Drug metabolism does the source give for `C=C(CC(=O)OC)C(=O)OCOC(=O)OC(C)C` here?
A: > 100 µM

Test system: not listed separately
Assay: Toxicity in C57BL6 mouse assessed as hematological changes at 30 to 100 mg/kg, ip measured after 7 days
Format: organism-based
Settings: in vivo, 168 h, dose 30-100 mg/kg, time 7 day

Q: Which Activity does the source give for `C=C(CC(=O)OC)C(=O)OCOC(=O)OC(C)C` here?
A: Non-toxic

Test system: not listed separately
Assay: Toxicity in C57BL6 mouse assessed as body weight loss at 30 to 100 mg/kg, ip administrated daily and measured after 7 days
Format: organism-based
Settings: in vivo, 168 h, dose 30-100 mg/kg, time 7 day

Q: For `C=C(CC(=O)OC)C(=O)OCOC(=O)OC(C)C`, which Activity is on record?
A: Non-toxic

Test system: not listed separately
Assay: Immunomodulatory activity in NHEK cells assessed as inhibition of IL-6 mRNA expression at 100 uM preincubated for 2 days and measured after 24 hrs by TaqMan RTPCR analysis
Format: functional
Settings: Homo sapiens, 48 h, time 2 day

Q: For `C=C(CC(=O)OC)C(=O)OCOC(=O)OC(C)C`, which inhibition at 100 µM is on record?
A: > 90%
